In ChEMBL document CHEMBL3352720, “Novel alkylphospholipid-DTC hybrids as promising agents against endocrine related cancers acting via modulation of Akt-pathway” (Eur J Med Chem, 2014):
One block for each molecule: values may come before it. Calls of active or inactive are those of the source. The rule behind the calls is not given here.

Legend:
MCF7 [1] = assay: Down-regulation of cyclin A1 mRNA expression in human MCF7 cells at 2 to 10 uM incubated for 24 hrs by quantitative real time PCR method; format: functional, cell-based
In short: (§1)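 MCF-7 cells in DMEM/10% FBS were treated for 24 h at the indicated concentrations, then harvested, and mRNA levels were determined by qPCR.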

MCF7 [2] = assay: Down-regulation of cyclin A2 mRNA expression in human MCF7 cells at 2 to 10 uM incubated for 24 hrs by quantitative real time PCR method; format: functional, cell-based; in short: as §1
MCF7 [3] = assay: Down-regulation of Bcl-2 mRNA expression in human MCF7 cells at 2 to 10 uM incubated for 24 hrs by quantitative real time PCR method; format: functional, cell-based; in short: as §1
MCF7 [4] = assay: Induction of mitochondrial membrane potential loss in human MCF7 cells assessed as increase in JC1 dye monomer green fluorescence at 7 uM incubated for 24 hrs by JC1 dye based flow cytometry (reference value: 1.78%); format: functional
MDA-MB-231 [5] = assay: Inhibition of AKT Ser473 phosphorylation in human MDA-MB-231 cells at 2 uM incubated for 24 hrs by Western blotting method; format: cell-based
In short: (§2)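 After 24 h treatment, cells were washed in ice-cold PBS and lysed in RIPA buffer. Protein was measured by Bradford, equal amounts run on SDS-PAGE and transferred to PVDF. Blots were probed for p-Akt (Ser473) and total Akt, then 1 h with 1:5000 HRP anti-mouse IgG, with chemiluminescent detection. Densitometry was quantified against untreated control.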

MCF7 [6] = assay: Potency index, ratio of IC50 for miltefosine to IC50 for test compound against human MCF7 cells by MTT assay; format: functional
MDA-MB-231 [7] = assay: Antiproliferative activity against human MDA-MB-231 cells assessed as inhibition of cell proliferation incubated for 18 hrs followed by MTT addition for 4 hrs by MTT assay; format: functional, cell-based
In short: (§3)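 MTT assay. Cells were grown in DMEM with 10% FBS at 37 °C, 5% CO2, 90% relative humidity. 1 × 10⁴ cells per well were seeded and held 24 h, then exposed to compounds diluted in culture medium for 18 h. MTT (5 mg/mL stock) was added for a further 4 h.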

MCF7 [8] = assay: Antiproliferative activity against human MCF7 cells assessed as inhibition of cell proliferation incubated for 18 hrs followed by MTT addition for 4 hrs by MTT assay; format: functional, cell-based; in short: as §3
HEK293 = assay: Antiproliferative activity against HEK293 cells assessed as inhibition of cell proliferation incubated for 18 hrs followed by MTT addition for 4 hrs by MTT assay; format: cell-based; conditions: Homo sapiens; in short: as §3
[9] = Antiproliferative activity against human DU145 cells assessed as inhibition of cell proliferation incubated for 18 hrs followed by MTT addition for 4 hrs by MTT assay; format: functional, cell-based; conditions: DU-145; in short: as §3
MCF7 [10] = assay: Induction of cell cycle arrest in human MCF7 cells assessed as accumulation at G0/G1 phase at 7 uM incubated for 24 hrs by propidium iodide staining based FACS assay (reference value: 53.32%); format: functional
MCF7 [11] = assay: Induction of cell cycle arrest in human MCF7 cells assessed as accumulation at S phase at 7 uM incubated for 24 hrs by propidium iodide staining based FACS assay (reference value: 45.21%); format: functional
MCF7 [12] = assay: Induction of cell cycle arrest in human MCF7 cells assessed as accumulation at G2/M phase at 7 uM incubated for 24 hrs by propidium iodide staining based FACS assay (reference value: 1.47%); format: functional
MCF7 [13] = assay: Induction of cell cycle arrest in human MCF7 cells assessed as accumulation at sub-diploid phase at 7 uM incubated for 24 hrs by propidium iodide staining based FACS assay (reference value: 7.26%); format: functional
MCF7 [14] = assay: Induction of apoptosis in human MCF7 cells assessed as viable cells level at 7 uM incubated for 24 hrs by annexin-V and propidium iodide staining based flow cytometry (reference value: 89.58%); format: functional
MCF7 [15] = assay: Induction of apoptosis in human MCF7 cells assessed as early apoptotic cells level at 7 uM incubated for 24 hrs by annexin-V and propidium iodide staining based flow cytometry (reference value: 6.42%); format: functional
MCF7 [16] = assay: Induction of apoptosis in human MCF7 cells assessed as late apoptotic cells level at 7 uM incubated for 24 hrs by annexin-V and propidium iodide staining based flow cytometry (reference value: 1.85%); format: functional
MCF7 [17] = assay: Induction of apoptosis in human MCF7 cells assessed as necrotic cells level at 7 uM incubated for 24 hrs by annexin-V and propidium iodide staining based flow cytometry (reference value: 2.15%); format: functional
DU-145 [18] = assay: Induction of apoptosis in human DU145 cells assessed as early apoptotic cells level at 10 uM incubated for 24 hrs by annexin-V and propidium iodide staining based flow cytometry (reference value: 2.06%); format: functional
DU-145 [19] = assay: Induction of apoptosis in human DU145 cells assessed as late apoptotic cells level at 10 uM incubated for 24 hrs by annexin-V and propidium iodide staining based flow cytometry (reference value: 2.96%); format: functional
DU-145 [20] = assay: Induction of apoptosis in human DU145 cells assessed as necrotic cells level at 10 uM incubated for 24 hrs by annexin-V and propidium iodide staining based flow cytometry (reference value: 1.33%); format: functional
DU-145 [21] = assay: Induction of apoptosis in human DU145 cells assessed as viable cells level at 15 uM incubated for 24 hrs by annexin-V and propidium iodide staining based flow cytometry (reference value: 93.65%); format: functional
DU-145 [22] = assay: Induction of apoptosis in human DU145 cells assessed as early apoptotic cells level at 15 uM incubated for 24 hrs by annexin-V and propidium iodide staining based flow cytometry (reference value: 2.06%); format: functional
DU-145 [23] = assay: Induction of apoptosis in human DU145 cells assessed as late apoptotic cells level at 15 uM incubated for 24 hrs by annexin-V and propidium iodide staining based flow cytometry (reference value: 2.96%); format: functional
DU-145 [24] = assay: Induction of apoptosis in human DU145 cells assessed as necrotic cells level at 15 uM incubated for 24 hrs by annexin-V and propidium iodide staining based flow cytometry (reference value: 1.33%); format: functional
DU-145 [25] = assay: Increase in Bax protein expression in human DU145 cells at 5 to 15 uM incubated for 24 hrs by Western blotting method; format: functional, cell-based
In short: (§4)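 DU-145 cells were exposed for 24 h and lysed in RIPA buffer. Protein was quantified by Bradford, and equal amounts were run on SDS-PAGE, transferred to PVDF and immunoblotted, with chemiluminescent detection. Bax/Bcl-2 ratio was taken from 3 densitometric scans as mean SE versus control.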

[26] = Reduction in Bcl-2 protein expression in human DU145 cells at 5 to 15 uM incubated for 24 hrs by Western blotting method; format: functional, cell-based; conditions: DU-145
DU-145 [27] = assay: Increase in Bax/Bcl-2 expression ratio in human DU145 cells at 15 uM incubated for 24 hrs by Western blotting method; format: functional, cell-based; in short: as §4
DU-145 [28] = assay: Induction of mitochondrial membrane potential loss in human DU145 cells assessed as increase in JC1 dye monomer green fluorescence at 5 uM incubated for 24 hrs by JC1 dye based flow cytometry (reference value: 2.81%); format: functional
DU-145 [29] = assay: Induction of mitochondrial membrane potential loss in human DU145 cells assessed as increase in JC1 dye monomer green fluorescence at 10 uM incubated for 24 hrs by JC1 dye based flow cytometry (reference value: 2.81%); format: functional
DU-145 [30] = assay: Induction of mitochondrial membrane potential loss in human DU145 cells assessed as increase in JC1 dye monomer green fluorescence at 15 uM incubated for 24 hrs by JC1 dye based flow cytometry (reference value: 2.81%); format: functional
DU-145 [31] = assay: Induction of mitochondrial membrane potential loss in human DU145 cells assessed as increase in JC1 dye monomer green fluorescence incubated for 24 hrs by JC1 dye based flow cytometry; format: functional, cell-based
DU-145 [32] = assay: Inhibition of AKT Ser473 phosphorylation in human DU145 cells at 15 uM incubated for 24 hrs by Western blotting method; format: cell-based; in short: as §2
DU-145 [33] = assay: Potency index, ratio of IC50 for miltefosine to IC50 for test compound against human DU145 cells by MTT assay; format: functional
[34] = Antiproliferative activity against human PC3 cells assessed as inhibition of cell proliferation incubated for 18 hrs followed by MTT addition for 4 hrs by MTT assay; format: functional, cell-based; conditions: PC-3; in short: as §3
DU-145 [35] = assay: Induction of cell cycle arrest in human DU145 cells assessed as accumulation at G0/G1 phase at 5 uM incubated for 24 hrs by propidium iodide staining based FACS assay (reference value: 53.66%); format: functional
DU-145 [36] = assay: Induction of cell cycle arrest in human DU145 cells assessed as accumulation at S phase at 5 uM incubated for 24 hrs by propidium iodide staining based FACS assay (reference value: 39.44%); format: functional
DU-145 [37] = assay: Induction of cell cycle arrest in human DU145 cells assessed as accumulation at G2/M phase at 5 uM incubated for 24 hrs by propidium iodide staining based FACS assay (reference value: 6.90%); format: functional
DU-145 [38] = assay: Induction of cell cycle arrest in human DU145 cells assessed as accumulation at G0/G1 phase at 10 uM incubated for 24 hrs by propidium iodide staining based FACS assay (reference value: 53.66%); format: functional
DU-145 [39] = assay: Induction of cell cycle arrest in human DU145 cells assessed as accumulation at S phase at 10 uM incubated for 24 hrs by propidium iodide staining based FACS assay (reference value: 39.44%); format: functional
DU-145 [40] = assay: Induction of cell cycle arrest in human DU145 cells assessed as accumulation at G2/M phase at 10 uM incubated for 24 hrs by propidium iodide staining based FACS assay (reference value: 6.90%); format: functional
DU-145 [41] = assay: Induction of cell cycle arrest in human DU145 cells assessed as accumulation at G0/G1 phase at 15 uM incubated for 24 hrs by propidium iodide staining based FACS assay (reference value: 53.66%); format: functional
DU-145 [42] = assay: Induction of cell cycle arrest in human DU145 cells assessed as accumulation at S phase at 15 uM incubated for 24 hrs by propidium iodide staining based FACS assay (reference value: 39.44%); format: functional
DU-145 [43] = assay: Induction of cell cycle arrest in human DU145 cells assessed as accumulation at G2/M phase at 15 uM incubated for 24 hrs by propidium iodide staining based FACS assay (reference value: 6.90%); format: functional
DU-145 [44] = assay: Induction of apoptosis in human DU145 cells assessed as viable cells level at 5 uM incubated for 24 hrs by annexin-V and propidium iodide staining based flow cytometry (reference value: 93.65%); format: functional
DU-145 [45] = assay: Induction of apoptosis in human DU145 cells assessed as early apoptotic cells level at 5 uM incubated for 24 hrs by annexin-V and propidium iodide staining based flow cytometry (reference value: 2.06%); format: functional
DU-145 [46] = assay: Induction of apoptosis in human DU145 cells assessed as late apoptotic cells level at 5 uM incubated for 24 hrs by annexin-V and propidium iodide staining based flow cytometry (reference value: 2.96%); format: functional
DU-145 [47] = assay: Induction of apoptosis in human DU145 cells assessed as necrotic cells level at 5 uM incubated for 24 hrs by annexin-V and propidium iodide staining based flow cytometry (reference value: 1.33%); format: functional
DU-145 [48] = assay: Induction of apoptosis in human DU145 cells assessed as viable cells level at 10 uM incubated for 24 hrs by annexin-V and propidium iodide staining based flow cytometry (reference value: 93.65%); format: functional

IC50 (MDA-MB-231 [7]): 24.6 µM | IC50 (MCF7 [8]): 7.24 µM
Structure (SMILES): CCCCCCCCCCOP(=O)(O)OCCSC(=S)N1CCCCC1
Activity (MCF7 [1]): Active | Activity (MCF7 [2]): Active | Activity (MCF7 [3]): Active | Activity (MCF7 [4]): 44.62% | inhibition (MDA-MB-231 [5]): Active | Ratio IC50 (MCF7 [6]): 5 | IC50 (HEK293): 70.7 µM | IC50 [9]: 29.3 µM | Activity (MCF7 [10]): 60.99% | Activity (MCF7 [11]): 39.01% | Activity (MCF7 [12]): 0% | Activity (MCF7 [13]): 23.81% | Activity (MCF7 [14]): 43.43% | Activity (MCF7 [15]): 41.66% | Activity (MCF7 [16]): 12.76% | Activity (MCF7 [17]): 2.15%

IC50 (MDA-MB-231 [7]): 100 µM | IC50 (MCF7 [8]): 29 µM
Structure (SMILES): CCCCCCCCCCCCCCCCOP(=O)(O)OCCSC(=S)N1CCCCC1
Activity (DU-145 [18]): 11.06% | Activity (DU-145 [19]): 4.52% | Activity (DU-145 [20]): 1.4% | Activity (DU-145 [21]): 78.81% | Activity (DU-145 [22]): 12.65% | Activity (DU-145 [23]): 6.33% | Activity (DU-145 [24]): 2.21% | Activity (DU-145 [25]): Active | Activity [26]: Active | Activity (DU-145 [27]): Active | Activity (DU-145 [28]): 3.68% | Activity (DU-145 [29]): 30.84% | Activity (DU-145 [30]): 9.29% | Activity (DU-145 [31]): Dose-dependent effect | inhibition (DU-145 [32]): Active | Ratio IC50 (DU-145 [33]): 2 | IC50 (HEK293): > 100 µM | IC50 [34]: 34.3 µM | IC50 [9]: 14.7 µM | Activity (DU-145 [35]): 59.09% | Activity (DU-145 [36]): 35.26% | Activity (DU-145 [37]): 5.65% | Activity (DU-145 [38]): 61.15% | Activity (DU-145 [39]): 32.94% | Activity (DU-145 [40]): 5.92% | Activity (DU-145 [41]): 67.13% | Activity (DU-145 [42]): 27.27% | Activity (DU-145 [43]): 5.6% | Activity (DU-145 [44]): 86.45% | Activity (DU-145 [45]): 9% | Activity (DU-145 [46]): 2.91% | Activity (DU-145 [47]): 1.64% | Activity (DU-145 [48]): 83.02%
